In the library only some 0.83% were active in any assay of this set; here they are far more common.
CRFBP-R2 agonist: agonists of CRF-BP/CRF-R2 complex, primary screen, cell-based, HEK293, calcium dye fluorescence, uHTS. calcium dye fluorescence (FLIPR); percent of saturating CRF peptide response. activation, % at 13.2 µM. 0.46% of 350,000 active. AID 588473, 2011;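 active means activation of at least 50%, plus an integration ratio under a set limit after plate pattern correction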;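 further: plate controls were neutral control wells without compound for no effect and CRF at EC100 for full effect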
OXTR agonist: human OXTR agonists, primary screen, fluorescence, CHO-OTR cells, Fluo-8 calcium; Oxytocin receptor (Homo sapiens), P30559; Fluo-8 calcium fluorescence; normalized: DMSO 0%, oxytocin 100%; activation, % at 3 µM; 0.32% of 320,000 active; AID 2435, 2010;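 active means activation above the mean of all tested compounds plus 3 SD, cutoff set per screening run, cut at about 20% in these data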;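 further: peak over basal fluorescence ratio from a 100 s FLIPR kinetic read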
TRPN1 ag: zebrafish TRPN1 channel agonists, primary screen, cell-based, HEK293, calcium fluorescence; 0.18% of 220,000 active; HEK293 zebrafish TRPN1-YFP, Fluo-8 calcium fluorescence; 100% = response to 87 µM carbachol; activation, % at 3 µM;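 active means activation above its plate's cutoff, the mean activation of test wells on that plate plus 3 SD, cut at about 19% in these data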;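 further: 0% = DMSO alone and 100% = 87 µM carbachol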
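Material: zebrafish TRPN1-YFP in HEK293 cells; Doses: single test compound dose, 3 µM nominal, 0.3% DMSO; Timing: dye loading 1 h at 37 °C, then 30 min room temperature; Technique: intracellular calcium fluorescence with Fluo-8; Benchmarks: high carbachol 87 µM, low DMSO alone.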
TRPML3 ag: human TRPML3 channel agonists, primary screen, cell-based, HEK293 TRPML3-YFP, Fluo-8 calcium fluorescence, 3 µM. 100% = the carbachol control signal. activation, % at 3 µM. 0.29% of 220,000 active. Mucolipin-3 (Homo sapiens), Q8TDD5;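 active means activation above its plate's cutoff, the mean activation of the plate's test wells plus 3 SD, cut at about 12% in these data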;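 further: 0% = DMSO only wells and 100% = carbachol wells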
Target sequence (Q8TDD5 whole entry, looked up): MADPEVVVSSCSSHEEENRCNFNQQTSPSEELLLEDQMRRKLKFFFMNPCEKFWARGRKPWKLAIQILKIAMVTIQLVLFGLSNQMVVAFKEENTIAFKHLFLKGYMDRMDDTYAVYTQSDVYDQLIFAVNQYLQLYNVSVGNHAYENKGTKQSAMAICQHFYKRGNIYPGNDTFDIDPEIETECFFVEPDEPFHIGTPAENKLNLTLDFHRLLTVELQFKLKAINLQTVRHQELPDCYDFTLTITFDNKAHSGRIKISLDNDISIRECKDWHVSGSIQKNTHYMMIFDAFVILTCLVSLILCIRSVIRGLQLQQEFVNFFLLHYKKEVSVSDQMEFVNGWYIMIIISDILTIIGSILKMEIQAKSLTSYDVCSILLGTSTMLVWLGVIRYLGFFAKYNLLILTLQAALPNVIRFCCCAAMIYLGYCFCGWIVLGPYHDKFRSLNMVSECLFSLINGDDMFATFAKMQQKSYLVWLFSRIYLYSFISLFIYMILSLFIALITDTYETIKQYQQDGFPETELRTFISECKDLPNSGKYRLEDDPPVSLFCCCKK
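Material: HEK293 cells stably carrying human TRPML3-YFP; compound dosing: single dose, 3 µM final nominal compound, 0.3% DMSO final; incubation: 1-h 37 °C dye load, 5-s basal, 120-s post-compound reads; technique: Fluo-8 intracellular calcium fluorescence, excitation 470-495 nm, emission 515-575 nm; read-out basis: percent activation from peak-to-basal fluorescence ratio, scaled between DMSO and carbachol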
V1aR counter: agonists of human V1a receptor, primary screen, counter-screen for OXTR agonist project, fluorescence, CHO-V1R cells; Vasopressin V1a receptor (Homo sapiens), P37288; Fluo-8 calcium fluorescence, agonist mode; 0% DMSO, 100% 3 nM vasopressin; activation, % at 3 µM; 0.25% of 320,000 active;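 active means activation above the mean activation of all tested compounds plus 3 SD, per screening run, cut at about 20% in these data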;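 further: signal is peak over basal fluorescence ratio across a 100 second FLIPR read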
OXTR potentiate: human OXTR potentiators, primary screen, fluorescence, CHO-OTR cells, Fluo-8 calcium. Fluo-8 calcium fluorescence, potentiator mode; 0% = oxytocin EC15, 100% = EC100. activation, % at 3 µM. 0.061% of 320,000 active;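 active means activation above that plate's cutoff, the mean activation of tested compounds plus 3 SD, cut at about 6.6% in these data, passing the limit was not always enough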;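 further: 100% uses oxytocin at 75 nM as the full agonist control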
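Assay system: CHO cell line stably expressing human OTR. Reagent: EC15 oxytocin agonist. Dosing: single dose, 3.0 µM nominal final compound concentration. Timing: compound 6 min at room temperature before oxytocin, 100 s read. Signal: kinetic Fluo-8 calcium fluorescence. Controls: oxytocin EC15 low and EC100 high.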
OXTR pot confirm: human OXTR potentiators, confirmation, fluorescence, CHO-OTR cells, triplicate; shares compounds with OXTR potentiate; Fluo-8 calcium fluorescence, potentiation; scaled from low-dose to maximal oxytocin; activation, % at 3 µM; 180 tested, under 10 active; AID 434985, 2010;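 active means mean percent activation over triplicates above a cutoff set from solvent-only control plates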;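 further: compounds tested in the presence of an EC15 dose of oxytocin; 0% = EC15 oxytocin with DMSO and 100% = EC100 oxytocin with DMSO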
Starred values were filed as active, the others as inactive; nt = no result shown.

SMILES	CRFBP-R2 agonist	OXTR agonist	TRPN1 ag	TRPML3 ag	V1aR counter	OXTR potentiate	OXTR pot confirm
NC(=O)COC(=O)C1CSC2(c3ccc(F)cc3)CCC(=O)N12 (configuration not stated)	-1	2	nt	nt	2	-1	nt
COc1ccc(/C=C2\CCc3c2nc2ccccc2c3C(=O)O)cc1OC	41	11	1	1	11	-4	nt
CCOC(=O)N1CCN(C(=O)COc2ccc(Cl)cc2)CC1	0	2	0	0	1	12*	-6
Cc1ccc(SCc2cc(=O)n3[nH]cnc3n2)cc1	-1	1	2	0	-1	9.8*	-4
COc1ccc2cc(S(=O)(=O)N3CCOCC3)ccc2c1	0	0	0	0	1	11*	-4
COc1ccc2c(c1)OC[C@H]1[C@H]2N2C(=O)c3cc(F)ccc3NC(=O)[C@@]2(C)[C@H]1c1ccccc1	0	2	nt	nt	2	13*	-8
CC(=O)c1ccccc1NC(=O)c1ccc(OCc2c(C)noc2C)cc1	4	3	nt	nt	1	6	nt
COc1ccc(-c2nc(CN3CCC(C(=O)NC4CCCC4)CC3)c(C)o2)cc1OC	-2	0	nt	nt	0	16*	-4
Cc1ccccc1N(CC(=O)NC1CCCC1)C(=O)c1oc(C(C)(C)C)cc1C	13	-1	1	0	1	-8	nt
COc1ccc(OC)c(N(CC(=O)N2CCCC2)S(=O)(=O)c2ccc(C)cc2)c1	-1	1	nt	nt	2	3	nt
Cc1ccc(-n2nc(C(=O)c3ccccc3)n3c(=O)c(Cc4ccccc4)nnc23)cc1	2	-1	1	1	-2	9.9*	0
c1ccc(CNc2ccccn2)cc1	0	0	nt	nt	-1	-10	nt
CCC1(C)Cc2c(sc(NC(=S)NC(=O)c3ccccc3)c2C#N)CO1 (configuration not stated)	1	0	1	1	0	-7	nt
Cc1cccnc1Nc1ncnc(N)c1[N+](=O)[O-]	2	1	0	0	1	11*	-4
Cc1cc(C)c2nc(-c3cccc(Cl)c3)c(C)c(C(=O)N3CCOCC3)c2c1	2	-1	nt	nt	5	-16	nt
CCOCc1c(C(=O)Nc2ccccc2N2CCN(C)CC2)oc2ccccc12	-2	nt	nt	nt	nt	nt	nt
O=C(Nc1cccc(C(F)(F)F)c1)c1cc(S(=O)(=O)N2CCCCC2)ccc1N1CCOCC1	0	-2	0	0	0	-15	nt
C[C@H]1COC(=O)[C@@H](Cc2ccc(F)cc2)C/C=C\C[C@@H](CC(=O)NCCO)C(=O)N1	0	2	nt	nt	1	14*	-3
O=C(CSc1ncnc2sc3c(c12)CCC3)NCC1CCCO1 (configuration not stated)	-1	-1	nt	nt	2	20*	-3
O=C(NC(=S)NNC(=O)c1cccs1)c1ccccc1	27	1	nt	nt	2	-8	nt
CCC1(CC)NC(=O)N(CC(=O)N2CCc3ccccc32)C1=O	0	1	nt	nt	-1	4	nt
COCCCNc1c2c(nc3nnnn13)CCCC2	0	2	2	1	1	13*	-2
Cc1cc(C(=O)N2CCN(CCc3ccccc3)CC2)no1	0	1	0	0	0	10*	-2
COc1ccc([N+](=O)[O-])cc1-n1cccc1	-6	0	0	0	0	13*	-7
CCOC(=O)c1cnc2cc(-c3ccc(C)cc3)nn2c1-c1ccccc1	1	2	1	0	1	14*	-11
SMILES	CRFBP-R2 agonist	OXTR agonist	TRPN1 ag	TRPML3 ag	V1aR counter	OXTR potentiate	OXTR pot confirm
COc1cc2c(cc1OC)CN(C(=O)C(CCSC)NS(=O)(=O)c1ccc(C)cc1)CC2 (configuration not stated)	0	-1	nt	nt	2	0	nt
C/C(=N/NC(=O)CNC(=O)c1ccccn1)c1cccc([N+](=O)[O-])c1	0	1	0	1	1	12*	-3
OCC[C@H]1C[C@@H](O)[C@H](O)[C@@]2(OCc3ccccc32)O1	1	1	nt	nt	0	-6	nt
CCOc1ccc(NC(=O)CN(C)C(=O)c2c(-c3ccccc3)noc2C)cc1OCC	0	0	nt	nt	0	-5	nt
COc1ccc(NC(=O)/C(Cl)=C(/Cl)S(=O)Cc2ccccc2)cn1 (configuration not stated)	7	-1	1	1	1	20*	5
Cc1cc(SCC(=O)c2ccc(Cl)cc2)nc(=O)[nH]1	1	0	nt	nt	2	12*	1
COc1cc(/C=C2/S/C(=N/S(=O)(=O)Cc3ccccc3)NC2=O)c([N+](=O)[O-])cc1OC	0	2	5	2	1	13*	-4
CN1CCN(CC(=O)Nc2ccccc2Sc2ccccc2)CC1	-2	2	0	1	1	-5	nt
C[C@@H]1CN([C@@H](C)CO)C(=O)CCCn2nncc2CO[C@H]1CN(C)Cc1cccnc1	1	nt	nt	nt	nt	nt	nt
CCN(CC(=O)Nc1c(F)cccc1F)C(=O)/C=C/c1ccc2ccccc2n1	-5	0	nt	nt	0	21*	-5
CC(=O)Nc1ccc(Nc2c3c4c(cccc4n(C)c2=O)C(=O)c2ccccc2-3)cc1	31	1	1	0	0	1	nt
O=c1cc(-c2c(F)c(F)c(F)c(F)c2F)oc2c(F)c(F)c(F)c(F)c12	nt	-2	0	1	-1	19*	11*
CCCOc1ccc(-c2c(C(=O)N/N=C/c3ccc(C)cc3)nnn2-c2nonc2N)cc1	12	1	1	1	1	22*	3
CCN(CC)c1ccc(C(=C2C=CC(=[N+](CC)CC)C=C2)c2ccc(N(CC)CC)cc2)cc1	9	nt	nt	nt	nt	nt	nt
CCc1ccc(NC(=O)Cc2ccc(NC3=NC4CS(=O)(=O)CC4S3)cc2)cc1 (configuration not stated)	-2	0	nt	nt	0	8.3*	-4
CCOc1ccc(CCNC(=O)COC(=O)c2cc(OC)cc(OC)c2)cc1OCC	0	-2	-2	-1	-1	9.8*	-3

Screening results as filed in PubChem BioAssay.
